ChEMBL document CHEMBL1255259, “Phosphorothioate-modified oligodeoxynucleotides inhibit human cytomegalovirus replication by blocking virus entry” (Antimicrob Agents Chemother, 2008)
Activity calls are given as the source filed them. The rule behind the calls is not given here.

How the values were obtained:
Human betaherpesvirus 5 [1] = assay: Antimicrobial activity against Human cytomegalovirus AD169 infected in 1 uM compound pretreated HELF assessed as inhibition of viral replication measured after 6 days post-infection; type: functional, organism-based
Method in brief: (§1)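 HELF pretreated with ODN 1 h before infection with HCMV AD169 (MOI 1); ODN kept in medium after 2 h adsorption at 37°C. At 6 days p.i., cells plus supernatants sonicated and titrated by plaque assay on HELF; plaques counted microscopically, expressed as PFU/ml (log10) or % of control. IC50/IC90 by linear regression; duplicate wells, three independent experiments, means ± SD.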

[2] = Cytotoxicity against HELF assessed as cell viability after 6 days by MTT assay; type: cell-based; settings: human, HELF cells
Method in brief: (§2)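 HELF exposed to rising ODN concentrations (up to 10 μM) for 6 days; viable cells measured by MTT. CC50 taken as concentration that cuts viability to 50%.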

Human betaherpesvirus 5 [3] = assay: Antimicrobial activity against 0.1 uM compound pretreated Human cytomegalovirus AD169 infected in HELF assessed as reduction in viral titer at 4 degC; type: functional, organism-based
Method in brief: (§3)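 HCMV AD169 (10^4 PFU) incubated with ODN at 0.1 μM at 4 or 37°C for various times; samples then diluted to bring ODN below an antivirally active level; residual infectivity titrated by plaque assay on HELF. Means ± SD of three independent experiments.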

[4] = Cytotoxicity against HELF assessed as cell viability by MTT assay after 6 days at <=10 uM; type: cell-based; settings: human, 144 h; method in brief: as §2
Human betaherpesvirus 5 [5] = assay: Antimicrobial activity against Human cytomegalovirus AD169 infected in compound pretreated HELF assessed as inhibition of viral replication measured after 6 days post-infection; type: functional, organism-based; settings: Human betaherpesvirus 5, AD169, HELF; method in brief: as §1
Human betaherpesvirus 5 [6] = assay: Antimicrobial activity against Human cytomegalovirus AD169 infected in 0.1 uM compound pretreated HELF assessed as inhibition of viral replication measured after 6 days post-infection; type: functional, organism-based; method in brief: as §1
Human betaherpesvirus 5 [7] = assay: Antimicrobial activity against 0.1 uM compound pretreated Human cytomegalovirus AD169 infected in HELF assessed as reduction in viral titer 37 degC; type: functional, organism-based; method in brief: as §3

Compound | inhibition (Human betaherpesvirus 5 [1]) | CC50 at 144 h [2] | inhibition (Human betaherpesvirus 5 [3]) | Activity [4] | IC50 (Human betaherpesvirus 5 [5]) | IC90 (Human betaherpesvirus 5 [5]) | inhibition (Human betaherpesvirus 5 [6]) | inhibition (Human betaherpesvirus 5 [7])
Cc1cn([C@H]2C[C@H](OP(O)(=S)OC[C@H]3O[C@@H](n4cc(C)c(=O)[nH]c4=O)C[C@@H]3OP(O)(O)=S)[C@@H](OOP(O)(=S)O[C@H]3[C@@H](O)[C@H](n4ccc(N)nc4=O)O[C@@H]3COP(O)(=S)O[C@H]3[C@@H](O)[C@H](n4cnc5c(=O)[nH]c(N)nc54)O[C@@H]3COP(O)(=S)O[C@H]3[C@@H](O)[C@H](n4cnc5c(N)ncnc54)O[C@@H]3COP(O)(=S)O[C@H]3[C@@H](O)[C@H](n4cnc5c(=O)[nH]c(N)nc54)O[C@@H]3COP(O)(=S)O[C@H]3C[C@H](n4cc(C)c(=O)[nH]c4=O)O[C@@H]3COP(O)(=S)O[C@H]3[C@@H](O)[C@H](n4ccc(N)nc4=O)O[C@@H]3COP(O)(=S)O[C@H]3[C@@H](O)[C@H](n4ccc(N)nc4=O)O[C@@H]3COP(O)(=S)O[C@H]3C[C@H](n4cc(C)c(=O)[nH]c4=O)O[C@@H]3COP(O)(=S)O[C@H]3C[C@H](n4cc(C)c(=O)[nH]c4=O)O[C@@H]3COP(O)(=S)O[C@H]3[C@@H](O)[C@H](n4ccc(N)nc4=O)O[C@@H]3COP(O)(=S)O[C@H]3[C@@H](O)[C@H](n4cnc5c(=O)[nH]c(N)nc54)O[C@@H]3COP(O)(=S)O[C@H]3[C@@H](O)[C@H](n4cnc5c(N)ncnc54)O[C@@H]3COP(O)(=S)O[C@H]3[C@@H](O)[C@H](n4cnc5c(=O)[nH]c(N)nc54)O[C@@H]3COP(O)(=S)O[C@H]3C[C@H](n4cc(C)c(=O)[nH]c4=O)O[C@@H]3COP(O)(=S)O[C@H]3[C@@H](O)[C@H](n4cnc5c(N)ncnc54)O[C@@H]3COP(O)(=S)O[C@H]3[C@@H](O)[C@H](n4ccc(N)nc4=O)O[C@@H]3COP(O)(=S)O[C@H]3[C@@H](O)[C@H](n4ccc(N)nc4=O)O[C@@H]3COP(O)(=S)O[C@H]3C[C@H](n4cc(C)c(=O)[nH]c4=O)O[C@@H]3CO)O2)c(=O)[nH]c1=O (some centres not stated) | Active | > 10 µM | inactive | Non-toxic | 0.2 µM | > 5 µM | Active | inactive
Cc1cn([C@H]2C[C@H](OP(=O)(O)O)[C@@H](COP(=O)(O)O[C@H]3C[C@H](n4cc(C)c(=O)[nH]c4=O)O[C@@H]3COP(=O)(O)O[C@H]3[C@@H](O)[C@H](n4cnc5c(=O)[nH]c(N)nc54)O[C@@H]3COP(=O)(O)O[C@H]3[C@@H](O)[C@H](n4ccc(N)nc4=O)O[C@@H]3COP(=O)(O)O[C@H]3C[C@H](n4cc(C)c(=O)[nH]c4=O)O[C@@H]3COP(=O)(O)O[C@H]3[C@@H](O)[C@H](n4cnc5c(=O)[nH]c(N)nc54)O[C@@H]3COP(=O)(O)O[C@H]3C[C@H](n4cc(C)c(=O)[nH]c4=O)O[C@@H]3COP(=O)(O)O[C@H]3C[C@H](n4cc(C)c(=O)[nH]c4=O)O[C@@H]3COP(=O)(O)O[C@H]3C[C@H](n4cc(C)c(=O)[nH]c4=O)O[C@@H]3COP(=O)(O)O[C@H]3C[C@H](n4cc(C)c(=O)[nH]c4=O)O[C@@H]3COP(=O)(O)O[C@H]3[C@@H](O)[C@H](n4cnc5c(=O)[nH]c(N)nc54)O[C@@H]3COP(=O)(O)O[C@H]3[C@@H](O)[C@H](n4ccc(N)nc4=O)O[C@@H]3COP(=O)(O)O[C@H]3C[C@H](n4cc(C)c(=O)[nH]c4=O)O[C@@H]3COP(=O)(O)O[C@H]3[C@@H](O)[C@H](n4cnc5c(=O)[nH]c(N)nc54)O[C@@H]3COP(=O)(O)O[C@H]3C[C@H](n4cc(C)c(=O)[nH]c4=O)O[C@@H]3COP(=O)(O)O[C@H]3C[C@H](n4cc(C)c(=O)[nH]c4=O)O[C@@H]3COP(=O)(O)O[C@H]3C[C@H](n4cc(C)c(=O)[nH]c4=O)O[C@@H]3COP(=O)(O)O[C@H]3C[C@H](n4cc(C)c(=O)[nH]c4=O)O[C@@H]3COP(=O)(O)O[C@H]3[C@@H](O)[C@H](n4cnc5c(=O)[nH]c(N)nc54)O[C@@H]3COP(=O)(O)O[C@H]3[C@@H](O)[C@H](n4ccc(N)nc4=O)O[C@@H]3COP(=O)(O)O[C@H]3C[C@H](n4cc(C)c(=O)[nH]c4=O)O[C@@H]3COP(=O)(O)O[C@H]3[C@@H](O)[C@H](n4cnc5c(=O)[nH]c(N)nc54)O[C@@H]3COP(=O)(O)O[C@H]3[C@@H](O)[C@H](n4ccc(N)nc4=O)O[C@@H]3COP(=O)(O)O[C@H]3C[C@H](n4cc(C)c(=O)[nH]c4=O)O[C@@H]3CO)O2)c(=O)[nH]c1=O | Active | > 10 µM | inactive | Non-toxic | 3.8 µM | > 10 µM | Active | inactive
Cc1cn([C@H]2C[C@H](OP(=O)(O)OC[C@H]3O[C@@H](n4ccc(N)nc4=O)[C@H](O)[C@@H]3OP(=O)(O)OC[C@H]3O[C@@H](n4cnc5c(=O)[nH]c(N)nc54)[C@H](O)[C@@H]3OP(=O)(O)OC[C@H]3O[C@@H](n4cc(C)c(=O)[nH]c4=O)C[C@@H]3OP(=O)(O)OC[C@H]3O[C@@H](n4ccc(N)nc4=O)[C@H](O)[C@@H]3OP(=O)(O)OC[C@H]3O[C@@H](n4cnc5c(=O)[nH]c(N)nc54)[C@H](O)[C@@H]3OP(=O)(O)OC[C@H]3O[C@@H](n4cnc5c(=O)[nH]c(N)nc54)[C@H](O)[C@@H]3OP(O)(=S)OC[C@H]3O[C@@H](n4cnc5c(=O)[nH]c(N)nc54)[C@H](O)[C@@H]3OP(O)(=S)OC[C@H]3O[C@@H](n4cnc5c(=O)[nH]c(N)nc54)[C@H](O)[C@@H]3OP(O)(=S)OC[C@H]3O[C@@H](n4cnc5c(=O)[nH]c(N)nc54)[C@H](O)[C@@H]3OP(O)(=S)OC[C@H]3O[C@@H](n4cnc5c(=O)[nH]c(N)nc54)[C@H](O)[C@@H]3OP(O)(O)=S)[C@@H](COP(=O)(O)O[C@H]3[C@@H](O)[C@H](n4cnc5c(N)ncnc54)O[C@@H]3COP(=O)(O)O[C@H]3[C@@H](O)[C@H](n4cnc5c(=O)[nH]c(N)nc54)O[C@@H]3COP(=O)(O)O[C@H]3[C@@H](O)[C@H](n4ccc(N)nc4=O)O[C@@H]3COP(=O)(O)O[C@H]3[C@@H](O)[C@H](n4cnc5c(N)ncnc54)O[C@@H]3COP(=O)(O)O[C@H]3[C@@H](O)[C@H](n4cnc5c(=O)[nH]c(N)nc54)O[C@@H]3COP(=O)(O)O[C@H]3[C@@H](O)[C@H](n4cnc5c(=O)[nH]c(N)nc54)O[C@@H]3COP(=O)(O)O[C@H]3[C@@H](O)[C@H](n4cnc5c(=O)[nH]c(N)nc54)O[C@@H]3COP(O)(=S)O[C@H]3[C@@H](O)[C@H](n4cnc5c(=O)[nH]c(N)nc54)O[C@@H]3COP(O)(=S)O[C@H]3[C@@H](O)[C@H](n4cnc5c(=O)[nH]c(N)nc54)O[C@@H]3CO)O2)c(=O)[nH]c1=O (some centres not stated) | Active | > 10 µM | inactive | Non-toxic | 0.14 µM | 3.6 µM | Active | inactive
Cc1cn([C@H]2C[C@H](OP(O)(=S)OC[C@H]3O[C@@H](n4ccc(N)nc4=O)[C@H](O)[C@@H]3OP(O)(=S)OC[C@H]3O[C@@H](n4cnc5c(=O)[nH]c(N)nc54)[C@H](O)[C@@H]3OP(O)(=S)OC[C@H]3O[C@@H](n4cc(C)c(=O)[nH]c4=O)C[C@@H]3OP(O)(=S)OC[C@H]3O[C@@H](n4ccc(N)nc4=O)[C@H](O)[C@@H]3OP(O)(=S)OC[C@H]3O[C@@H](n4cnc5c(=O)[nH]c(N)nc54)[C@H](O)[C@@H]3OP(O)(=S)OC[C@H]3O[C@@H](n4cc(C)c(=O)[nH]c4=O)C[C@@H]3OP(O)(=S)OC[C@H]3O[C@@H](n4cc(C)c(=O)[nH]c4=O)C[C@@H]3OP(O)(=S)OC[C@H]3O[C@@H](n4cc(C)c(=O)[nH]c4=O)C[C@@H]3OP(O)(=S)OC[C@H]3O[C@@H](n4cc(C)c(=O)[nH]c4=O)C[C@@H]3OP(O)(=S)OC[C@H]3O[C@@H](n4ccc(N)nc4=O)[C@H](O)[C@@H]3OP(O)(=S)OC[C@H]3O[C@@H](n4cnc5c(=O)[nH]c(N)nc54)[C@H](O)[C@@H]3OP(O)(=S)OC[C@H]3O[C@@H](n4cnc5c(=O)[nH]c(N)nc54)[C@H](O)[C@@H]3OP(O)(=S)OC[C@H]3O[C@@H](n4ccc(N)nc4=O)[C@H](O)[C@@H]3OP(O)(=S)OC[C@H]3O[C@@H](n4cnc5c(=O)[nH]c(N)nc54)[C@H](O)[C@@H]3OP(O)(=S)OC[C@H]3O[C@@H](n4ccc(N)nc4=O)[C@H](O)[C@@H]3OP(O)(=S)OC[C@H]3O[C@@H](n4cnc5c(=O)[nH]c(N)nc54)[C@H](O)[C@@H]3OP(O)(=S)OC[C@H]3O[C@@H](n4ccc(N)nc4=O)[C@H](O)[C@@H]3OP(O)(=S)OC[C@H]3O[C@@H](n4cnc5c(=O)[nH]c(N)nc54)[C@H](O)[C@@H]3OP(O)(=S)OC[C@H]3O[C@@H](n4ccc(N)nc4=O)[C@H](O)[C@@H]3OP(O)(=S)OC[C@H]3O[C@@H](n4ccc(N)nc4=O)[C@H](O)[C@@H]3OP(O)(=S)OC[C@H]3O[C@@H](n4cnc5c(=O)[nH]c(N)nc54)[C@H](O)[C@@H]3OP(O)(O)=S)[C@@H](CO)O2)c(=O)[nH]c1=O (some centres not stated) | Active | > 10 µM | inactive | Non-toxic | 0.1 µM | 3.2 µM | Active | inactive
